Assay results: ChEMBL document CHEMBL5376013, “Design, synthesis and biological evaluation of novel morpholinopyrimidine-5-carbonitrile derivatives as dual PI3K/mTOR inhibitors” (RSC Med Chem, 2024)

How the values were obtained:
Type in all cases: functional
Settings in all cases: read-out: GI
SW-620 = assay: Antitumor activity against human SW-620 cells assessed as growth inhibition at 10 uM relative to control
Method in brief: (§1)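 Drug exposure 48 h at 37 °C, 5% CO2. Adherent cells fixed with cold TCA (10% final), suspension cells with TCA (16% final). Stained with 0.4% SRB in 1% acetic acid, dissolved in 10 mM Tris, A515. Growth relative to time-zero and untreated control.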

NCI/ADR-RES = assay: Antitumor activity against human NCI-ADR-RES cells assessed as growth inhibition at 10 uM relative to control
Method in brief: (§2)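 After drug addition, plates were incubated 48 h at 37 °C under 5% CO2. Adherent cells were fixed with cold TCA (10% final, 60 min, 4 °C) and suspension cells with 16% final TCA. Staining used 0.4% SRB in 1% acetic acid, solubilized in 10 mM trizma, read at A515. Percent growth was calculated from time-zero, control and treated absorbances.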

SR = assay: Antitumor activity against human SR cells assessed as growth inhibition at 10 uM relative to control; method in brief: as §1
MCF7 = assay: Antitumor activity against human MCF7 cells assessed as growth inhibition at 10 uM relative to control; method in brief: as §2
UACC-62 = assay: Antitumor activity against human UACC-62 cells assessed as growth inhibition at 10 uM relative to control; method in brief: as §1
HOP-92 = assay: Antitumor activity against human HOP-92 cells assessed as growth inhibition at 10 uM relative to control; method in brief: as §2
SK-MEL-5 = assay: Antitumor activity against human SK-MEL-5 cells assessed as growth inhibition at 10 uM relative to control; method in brief: as §1
HCT-15 = assay: Antitumor activity against human HCT-15 cells assessed as growth inhibition at 10 uM relative to control; method in brief: as §2
NCI-H23 = assay: Antitumor activity against human NCI-H23 cells assessed as growth inhibition at 10 uM relative to control; method in brief: as §2
ACHN = assay: Antitumor activity against human ACHN cells assessed as growth inhibition at 10 uM relative to control; method in brief: as §2
NCI-H522 = assay: Antitumor activity against human NCI-H522 cells assessed as growth inhibition at 10 uM relative to control; method in brief: as §2
T47D = assay: Antitumor activity against human T47D cells assessed as growth inhibition at 10 uM relative to control; method in brief: as §1
786-0 = assay: Antitumor activity against human 786-0 cells assessed as growth inhibition at 10 uM relative to control; method in brief: as §2
SN12C = assay: Antitumor activity against human SN12C cells assessed as growth inhibition at 10 uM relative to control; method in brief: as §1
HL-60 = assay: Antitumor activity against human HL-60 cells assessed as growth inhibition at 10 uM relative to control; method in brief: as §2
MDA-MB-468 = assay: Antitumor activity against human MDA-MB-468 cells assessed as growth inhibition at 10 uM relative to control; method in brief: as §2
Malme-3M = assay: Antitumor activity against human Malme-3M cells assessed as growth inhibition at 10 uM relative to control; method in brief: as §2
COLO 205 = assay: Antitumor activity against human COLO 205 cells assessed as growth inhibition at 10 uM relative to control; method in brief: as §2
LOX IMVI = assay: Antitumor activity against human LOX IMVI cells assessed as growth inhibition at 10 uM relative to control; method in brief: as §2
RPMI-8226 = assay: Antitumor activity against human RPMI-8226 cells assessed as growth inhibition at 10 uM relative to control; method in brief: as §2
A498 = assay: Antitumor activity against human A498 cells assessed as growth inhibition at 10 uM relative to control; method in brief: as §2
UO-31 = assay: Antitumor activity against human UO-31 cells assessed as growth inhibition at 10 uM relative to control; method in brief: as §1
MOLT-4 = assay: Antitumor activity against human MOLT-4 cells assessed as growth inhibition at 10 uM relative to control; method in brief: as §2
CCRF-CEM = assay: Antitumor activity against human CCRF-CEM cells assessed as growth inhibition at 10 uM relative to control; method in brief: as §2
CAKI-1 = assay: Antitumor activity against human CAKI-1 cells assessed as growth inhibition at 10 uM relative to control; method in brief: as §2
SK-OV-3 = assay: Antitumor activity against human SK-OV-3 cells assessed as growth inhibition at 10 uM relative to control; method in brief: as §1
K562 = assay: Antitumor activity against human K562 cells assessed as growth inhibition at 10 uM relative to control; method in brief: as §2
RXF 393 = assay: Antitumor activity against human RXF 393 cells assessed as growth inhibition at 10 uM relative to control; method in brief: as §2
U-251 = assay: Antitumor activity against human U-251 cells assessed as growth inhibition at 10 uM relative to control; method in brief: as §1
NCI-H226 = assay: Antitumor activity against human NCI-H226 cells assessed as growth inhibition at 10 uM relative to control; method in brief: as §2
DU-145 = assay: Antitumor activity against human DU-145 cells assessed as growth inhibition at 10 uM relative to control; method in brief: as §2
IGROV-1 = assay: Antitumor activity against human IGROV-1 cells assessed as growth inhibition at 10 uM relative to control; method in brief: as §2
HOP-62 = assay: Antitumor activity against human HOP-62 cells assessed as growth inhibition at 10 uM relative to control; method in brief: as §2
Hs-578T = assay: Antitumor activity against human Hs-578T cells assessed as growth inhibition at 10 uM relative to control; method in brief: as §2
MDA-MB-231 = assay: Antitumor activity against human MDA-MB-231 cells assessed as growth inhibition at 10 uM relative to control; method in brief: as §2
SF-268 = assay: Antitumor activity against human SF-268 cells assessed as growth inhibition at 10 uM relative to control; method in brief: as §2
SNB-75 = assay: Antitumor activity against human SNB-75 cells assessed as growth inhibition at 10 uM relative to control; method in brief: as §1
A549 = assay: Antitumor activity against human A549 cells assessed as growth inhibition at 10 uM relative to control; method in brief: as §2
SK-MEL-2 = assay: Antitumor activity against human SK-MEL-2 cells assessed as growth inhibition at 10 uM relative to control; method in brief: as §2
SF-295 = assay: Antitumor activity against human SF-295 cells assessed as growth inhibition at 10 uM relative to control; method in brief: as §2
TK-10 = assay: Antitumor activity against human TK-10 cells assessed as growth inhibition at 10 uM relative to control; method in brief: as §1
MDA-MB-435 = assay: Antitumor activity against human MDA-MB-435 cells assessed as growth inhibition at 10 uM relative to control; method in brief: as §2
HCT-116 = assay: Antitumor activity against human HCT-116 cells assessed as growth inhibition at 10 uM relative to control; method in brief: as §2
HT-29 = assay: Antitumor activity against human HT-29 cells assessed as growth inhibition at 10 uM relative to control; method in brief: as §2
OVCAR-8 = assay: Antitumor activity against human OVCAR-8 cells assessed as growth inhibition at 10 uM relative to control; method in brief: as §2
SF-539 = assay: Antitumor activity against human SF-539 cells assessed as growth inhibition at 10 uM relative to control; method in brief: as §2

N#Cc1c(-c2ccc(Cl)cc2)nc(NN)nc1N1CCOCC1
inhibition of growth at 10 µM (SW-620): < 1% | inhibition of growth at 10 µM (NCI/ADR-RES): < 1% | inhibition of growth at 10 µM (SR): 26.9% | inhibition of growth at 10 µM (MCF7): 1% | inhibition of growth at 10 µM (UACC-62): 10.7% | inhibition of growth at 10 µM (HOP-92): 10.6% | inhibition of growth at 10 µM (SK-MEL-5): < 1% | inhibition of growth at 10 µM (HCT-15): < 1% | inhibition of growth at 10 µM (NCI-H23): 11.7% | inhibition of growth at 10 µM (ACHN): < 1% | inhibition of growth at 10 µM (NCI-H522): < 1% | inhibition of growth at 10 µM (T47D): 17.4% | inhibition of growth at 10 µM (786-0): < 1% | inhibition of growth at 10 µM (SN12C): < 1% | inhibition of growth at 10 µM (HL-60): < 1% | inhibition of growth at 10 µM (MDA-MB-468): < 1% | inhibition of growth at 10 µM (Malme-3M): < 1% | inhibition of growth at 10 µM (COLO 205): < 1% | inhibition of growth at 10 µM (LOX IMVI): < 1% | inhibition of growth at 10 µM (RPMI-8226): < 1% | inhibition of growth at 10 µM (A498): 27.8% | inhibition of growth at 10 µM (UO-31): 34.1% | inhibition of growth at 10 µM (MOLT-4): < 1% | inhibition of growth at 10 µM (CCRF-CEM): < 1% | inhibition of growth at 10 µM (CAKI-1): 20.8% | inhibition of growth at 10 µM (SK-OV-3): < 1% | inhibition of growth at 10 µM (K562): < 1% | inhibition of growth at 10 µM (RXF 393): < 1% | inhibition of growth at 10 µM (U-251): < 1% | inhibition of growth at 10 µM (NCI-H226): 14.1% | inhibition of growth at 10 µM (DU-145): < 1% | inhibition of growth at 10 µM (IGROV-1): 15.9% | inhibition of growth at 10 µM (HOP-62): 14.4% | inhibition of growth at 10 µM (Hs-578T): < 1% | inhibition of growth at 10 µM (MDA-MB-231): 14.5% | inhibition of growth at 10 µM (SF-268): < 1% | inhibition of growth at 10 µM (SNB-75): 26.9% | inhibition of growth at 10 µM (A549): < 1% | inhibition of growth at 10 µM (SK-MEL-2): < 1% | inhibition of growth at 10 µM (SF-295): < 1% | inhibition of growth at 10 µM (TK-10): < 1% | inhibition of growth at 10 µM (MDA-MB-435): < 1% | inhibition of growth at 10 µM (HCT-116): < 1% | inhibition of growth at 10 µM (HT-29): < 1% | inhibition of growth at 10 µM (OVCAR-8): < 1% | inhibition of growth at 10 µM (SF-539): 12.3%

CSc1nc(-c2ccc(Cl)cc2)c(C#N)c(N2CCOCC2)n1
inhibition of growth at 10 µM (SW-620): < 1% | inhibition of growth at 10 µM (NCI/ADR-RES): 12% | inhibition of growth at 10 µM (SR): 22.7% | inhibition of growth at 10 µM (MCF7): 1% | inhibition of growth at 10 µM (UACC-62): < 1% | inhibition of growth at 10 µM (HOP-92): 21.1% | inhibition of growth at 10 µM (SK-MEL-5): < 1% | inhibition of growth at 10 µM (HCT-15): < 1% | inhibition of growth at 10 µM (NCI-H23): 10.8% | inhibition of growth at 10 µM (ACHN): < 1% | inhibition of growth at 10 µM (NCI-H522): 30.2% | inhibition of growth at 10 µM (T47D): 33% | inhibition of growth at 10 µM (786-0): 11% | inhibition of growth at 10 µM (SN12C): < 1% | inhibition of growth at 10 µM (HL-60): < 1% | inhibition of growth at 10 µM (MDA-MB-468): < 1% | inhibition of growth at 10 µM (Malme-3M): 11% | inhibition of growth at 10 µM (COLO 205): < 1% | inhibition of growth at 10 µM (LOX IMVI): < 1% | inhibition of growth at 10 µM (RPMI-8226): 17.9% | inhibition of growth at 10 µM (A498): 54.3% | inhibition of growth at 10 µM (UO-31): 27.1% | inhibition of growth at 10 µM (MOLT-4): < 1% | inhibition of growth at 10 µM (CCRF-CEM): < 1% | inhibition of growth at 10 µM (CAKI-1): 13.7% | inhibition of growth at 10 µM (SK-OV-3): 11% | inhibition of growth at 10 µM (K562): 19.9% | inhibition of growth at 10 µM (RXF 393): < 1% | inhibition of growth at 10 µM (U-251): < 1% | inhibition of growth at 10 µM (NCI-H226): 17.5% | inhibition of growth at 10 µM (DU-145): < 1% | inhibition of growth at 10 µM (IGROV-1): 11.8% | inhibition of growth at 10 µM (HOP-62): 15.7% | inhibition of growth at 10 µM (Hs-578T): < 1% | inhibition of growth at 10 µM (MDA-MB-231): < 1% | inhibition of growth at 10 µM (SF-268): 13.9% | inhibition of growth at 10 µM (SNB-75): 47.8% | inhibition of growth at 10 µM (A549): 10.8% | inhibition of growth at 10 µM (SK-MEL-2): < 1% | inhibition of growth at 10 µM (SF-295): < 1% | inhibition of growth at 10 µM (TK-10): < 1% | inhibition of growth at 10 µM (MDA-MB-435): < 1% | inhibition of growth at 10 µM (HCT-116): < 1% | inhibition of growth at 10 µM (HT-29): 15.3% | inhibition of growth at 10 µM (OVCAR-8): < 1% | inhibition of growth at 10 µM (SF-539): < 1%
